Hits are enriched below; roughly 1.5% of the tested compounds scored in any of these assays.
NRP1-CendR mod – modulators of CendR peptide binding to human neuropilin-1 | O14786 | FAM-RPARPAR peptide binding to NRP-1, fluorescence polarization | inhibition, % at 25 µM | 360,000 compounds, 0.85% hits | AID 602438;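 active = inhibition or corrected inhibition above about 18%, plus a signal ratio from 0.5 to 1.5, limit read from the data, passing the limit was not always enough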
core dimer inh – blocks dimerization of HCV core protein | TR-FRET GST/Flag-core106 dimerization, 1536-well | inhibition, % at 5 µM | 300,000 compounds, 0.33% hits;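 active = inhibition above the mean of all tested compounds plus 3 SD, set per screening campaign, cut at about 45% in these data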
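System – GST-tagged and Flag-tagged HCV core protein residues 1-106 · Repeats – one well for each compound · Technique – TR-FRET 671 and 617 nm emission · Doses – one concentration, 5 µM, in 0.5% DMSO · Times – 4 h, 22.5 °C incubation · Also added – Eu donor and XL665 acceptor anti-tag antibodies · Measure – percent inhibition of core106 dimerization signal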
MEX-5 binding – C. elegans MEX-5 TCR-2 RNA binding activity; Q9XUB2; MEX-5/FITC-TCR2 RNA binding, fluorescence polarization; active compounds read low; activity score (negative = inhibition of binding), % at 10 µM; 300,000 compounds, 0.38% hits; AID 1832;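 active = inhibition past about -25% in most replicates, and total fluorescence under double the plate's negative control median, limit read from the data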;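 note: 0% = DMSO and -100% = 5 µM competing unlabeled TCR2 RNA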
Target sequence (Q9XUB2 whole entry, looked up): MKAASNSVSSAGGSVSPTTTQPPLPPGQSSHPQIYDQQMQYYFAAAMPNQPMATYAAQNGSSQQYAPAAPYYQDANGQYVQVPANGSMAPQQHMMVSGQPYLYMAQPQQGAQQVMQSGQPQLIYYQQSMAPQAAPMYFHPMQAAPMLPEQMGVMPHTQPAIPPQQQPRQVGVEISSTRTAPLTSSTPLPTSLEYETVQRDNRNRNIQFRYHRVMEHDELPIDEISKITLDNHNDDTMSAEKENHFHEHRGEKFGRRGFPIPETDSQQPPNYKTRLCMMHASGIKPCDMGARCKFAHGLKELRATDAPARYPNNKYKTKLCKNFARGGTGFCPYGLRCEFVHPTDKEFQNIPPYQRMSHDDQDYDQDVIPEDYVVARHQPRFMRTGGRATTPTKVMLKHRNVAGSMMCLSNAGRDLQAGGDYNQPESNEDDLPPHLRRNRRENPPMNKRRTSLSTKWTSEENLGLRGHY
DNA FID counter – fluorescent intercalator displacement, NS3 helicase counter-screen; 290,000 compounds, 0.17% hits; AID 1845; inhibition, % at 7.9 µM; DNA fluorescent intercalator displacement, fluorescence; in the data active = inhibition above about 37%;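 note: 0% = vehicle and 100% = reference compound; higher means more ethidium bromide displaced from hairpin DNA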
Active calls of the source: *; nt = no result shown.

SMILES	NRP1-CendR mod	core dimer inh	MEX-5 binding	DNA FID counter
Fc1ccc(NC(=S)Nc2cccc3ccccc23)cc1	28*	9	-1	-4
CCCCCc1ccc(OCCC[n+]2ccccc2)c(CCCCC)c1	2	1	3	45*
COc1cc2c(=O)n(Cc3ccco3)c(=O)n(CC(=O)c3cccc(Br)c3)c2cc1OC	nt	47*	-3	4
C[C@@H]1CCCCO[C@H](CN(C)C(=O)Cc2ccccc2)[C@@H](C)CN([C@H](C)CO)C(=O)c2cc(N(C)C)ccc2O1	-4	nt	nt	nt
Cc1cc(NC(=O)CCC(=O)N(c2ccccc2)C(C(=O)NC2CCCC2)c2ccccc2)no1 (stereo unspecified)	-7	9	0	-31
C[C@@H]1CN([C@H](C)CO)C(=O)CCCn2nncc2CO[C@H]1CN(C)Cc1ccc(O)cc1	1	nt	nt	nt
CC(=O)Nc1cc(-c2ccc(N(C)C)cc2)cn2c(-c3ccc(F)c(Cl)c3)cnc12	-75	nt	nt	nt
COc1ccc(OC)c(NC(=O)COC(=O)c2ccc(S(=O)(=O)N3CCCCC3)cc2)c1	2	nt	nt	nt
CCCOc1ccc(/C=C/C(=O)NC2CCCCC2)cc1	-1	-3	2	-21
CCN1CCCC1CNC(=O)C1CCN(Cc2nc(-c3cccc(Br)c3)oc2C)CC1 (stereo unspecified)	-1	-5	2	39*
Cc1cc(NC(=O)CCC(=O)N(c2cccc(F)c2)C(C(=O)NC2CCCC2)c2ccccc2)no1 (stereo unspecified)	26*	9	0	-44
C#CCN1C(C)=CC(=O)[C@@H](O)[C@H]1c1ccccc1Br	1	nt	nt	nt
CC(C)NC(=O)C1(C)CN(S(C)(=O)=O)CC(=O)N1CCCn1ccnc1 (stereo unspecified)	4	nt	nt	nt
COc1ccc(-c2csc(C(C)(O)c3ccc(OC)cc3)n2)cc1 (stereo unspecified)	1	nt	nt	nt
COc1ccccc1Nc1ccc2c(O)cc(S(=O)(=O)O)cc2c1	71*	nt	nt	nt
CNC(=O)c1c(NC(=O)c2ccc(S(=O)(=O)N3CCCCC3C)cc2)sc2c1CCN(C)C2 (stereo unspecified)	-84	-3	-26*	22
CNC(=O)C[C@H]1C(=O)N(C2CCCCC2)C[C@@H]1c1ccc(Br)cc1	-6	nt	nt	nt
COc1ccc([C@H]2C[C@@H](O)[C@H](n3cc(C4CC4)nn3)CN2C(=O)c2cccs2)cc1	-13	nt	nt	nt
CN=c1scc(C)n1/N=C/c1ccc(O)c(O)c1O	6	-32	-32*	9
Cc1ccc(S(=O)(=O)NCC(=O)N(c2ccccc2)C(C(=O)NCc2ccccc2)c2ccco2)cc1 (stereo unspecified)	29*	2	1	-42
COCCNC(=O)C1CC(c2ccc(F)cc2)=NO1 (stereo unspecified)	9	-10	1	0
CC(=O)Oc1ccc(C(=O)[C@H]2[C@H]3C(=O)N(c4cccc5ccccc45)C(=O)[C@H]3[C@@H]3C=CC=NN32)cc1	-57	52*	3	-15
CN(C(=O)COC(=O)c1cnc(Cl)c(Cl)c1)C1CCCCC1	24*	nt	nt	nt
CN1CC=C2C(C#N)=C(N)C(C#N)(C#N)[C@H](c3ccoc3)[C@H]2C1	89	3	-66*	-2
O=C(Nc1cccc(F)c1)c1ccccc1-c1ccccc1	-2	-3	nt	-3
SMILES	NRP1-CendR mod	core dimer inh	MEX-5 binding	DNA FID counter
O=C(Cc1ccc([N+](=O)[O-])cc1)Nc1cccc(C(=O)N2CCCCC2)c1	26*	nt	nt	nt
O=C1O[C@@H](c2ccccc2)C[C@@H](O)C(=O)CCCCc2ccccc21	10	nt	nt	nt
CC1=CC(=O)c2c(O)ccc(O)c2C1=O	nt	70*	nt	6
CC(C)NC(=O)c1cccc2c(-c3ccc(F)c(F)c3)coc12	-12	nt	nt	nt
CCOC(=O)c1c2ccc(OCC(=O)NN)cc2n2ccccc12	26*	-16	-7	-8
O=C(/C=C/c1ccc(O)c(O)c1)O[C@H](Cc1ccc(O)c(O)c1)C(=O)O	nt	nt	-98*	nt
c1ccc2sc(-n3cc(C4CCCCC4)nn3)nc2c1	12	nt	nt	nt
O=C(O)c1ccccc1SCC(=O)N1CCCCC1	28*	-1	0	6
C[C@H]1CN([C@@H](C)CO)C(=O)CCCn2nncc2CO[C@H]1CN(C)C(=O)c1ccccc1	-8	nt	nt	nt
O=[N+]([O-])c1ccc(/C([O-])=C(/C(=S)NCc2ccco2)[n+]2ccccc2)cc1	3	52*	-2	1
O=C1c2ccccc2C(=O)c2c1ncn2-c1ccccc1	-4	1	4	7
COc1cccc(NS(=O)(=O)c2ccc3c(c2)CCCN3C(C)=O)c1	-2	-1	-3	-10
OCC[C@@H]1C[C@H](O)[C@@H](O)[C@@]2(CCCO2)O1	24*	0	5	nt
